ChEMBL document CHEMBL4043077, “Revisiting Previously Investigated Plants: A Molecular Networking-Based Study of Geissospermum laeve” (J Nat Prod, 2017)
Calls of active or inactive are those of the source. The rule behind the calls is not given here.

Legend:
[1] = tested on: Plasmodium falciparum; test: Antiparasitic activity against chloroquine-resistant Plasmodium falciparum FcB1/Columbia infected in human erythrocytes assessed as reduction in [3H]-hypoxanthine incorporation incubated for 24 hrs assay by liquid scintillation spectrometry; type: functional, cell-based
Method in brief: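 In vitro test of purified alkaloids against the FcB1 strain. Values are the mean ± standard error of three independent experiments.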

[2] = tested on: MRC5; test: Cytotoxic activity against human MRC5 cells incubated for 72 hrs by resazurin dye based spectrophotometry; type: cell-based; settings: MRC5, 72 h
Method in brief: (§1)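 Mean ± standard error of three independent in vitro experiments. Reference drugs: miltefosine for L. donovani LV9, tested on axenic amastigotes and on amastigotes inside RAW 264.7 macrophages; paclitaxel for MRC-5, a human fetal lung fibroblast line.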

[3] = tested on: Leishmania donovani; test: Antiparasitic activity against Leishmania donovani LV9 […] amastigotes infected in mouse RAW264.7 cells assessed induction of parasite cell morphological alteration at 6.25 uM incubated for 72 hrs by microscopy; type: functional, cell-based
Method in brief: (§2)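 RAW 264.7 macrophages infected with L. donovani LV9 amastigotes were incubated with compound for 72 h, then examined under the microscope for morphological alteration of the infected cells.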

[4] = tested on: Leishmania donovani; test: Antiparasitic activity against Leishmania donovani LV9 axenic amastigotes incubated for 72 hrs by resazurin dye based assay; type: functional; settings: LV9, 72 h; method in brief: as §1
[5] = tested on: Leishmania donovani; test: Antiparasitic activity against Leishmania donovani LV9 […] amastigotes infected in mouse RAW264.7 cells incubated for 48 hrs by Sybr Green I dye based assay; type: functional, cell-based; settings: LV9, RAW264.7, 48 h; method in brief: as §1
[6] = tested on: Leishmania donovani; test: Antiparasitic activity against Leishmania donovani LV9 […] amastigotes infected in mouse RAW264.7 cells assessed induction of parasite cell morphological alteration at 12.5 uM incubated for 72 hrs by microscopy; type: functional, cell-based; method in brief: as §2
[7] = tested on: Leishmania donovani; test: Antiparasitic activity against Leishmania donovani LV9 […] amastigotes infected in mouse RAW264.7 cells assessed induction of parasite cell morphological alteration at 100 uM incubated for 72 hrs by microscopy; type: functional, cell-based; method in brief: as §2
[8] = tested on: Leishmania donovani; test: Antiparasitic activity against Leishmania donovani LV9 […] amastigotes infected in mouse RAW264.7 cells assessed induction of parasite cell morphological alteration at 50 uM incubated for 72 hrs by microscopy; type: functional, cell-based; method in brief: as §2

SMILES	IC50 [1] [µM]	IC50 [2] [µM]	Activity [3]	IC50 [4] [µM]	IC50 [5] [µM]	Activity [6]	Activity [7]	Activity [8]
C/C=C1\C[C@H]2[C@@H]([C@@H]3OC[C@H]4[C@H]5C[C@@H]6N(CC[C@@]67c6ccccc6N3[C@@H]47)C[C@H]5CC)[C@@H]3Cc4c([nH]c5ccccc45)[C@H]2N3C1	1.9	0.022	Active	9.4	4.5	–	–	–
CCCCCCCCCCCCCCCCOP(=O)([O-])OCC[N+](C)(C)C [MILTEFOSINE]	–	–	–	1.4	5.2	Active	–	–
CCC1=C(CC(=O)OC)[C@@](O)(c2nccc3c2[nH]c2ccccc23)OC1=O	74.2	> 50	–	> 100	25.7	–	inactive	–
CC(=O)O[C@H]1C(=O)[C@@]2(C)[C@H]([C@H](OC(=O)c3ccccc3)[C@]3(O)C[C@H](OC(=O)[C@H](O)[C@@H](NC(=O)c4ccccc4)c4ccccc4)C(C)=C1C3(C)C)[C@]1(OC(C)=O)CO[C@@H]1C[C@@H]2O [PACLITAXEL]	–	0.00052	–	–	–	–	–	–
CC[C@@]12CCCN3C(=O)C=C(c4ccccc4NC(=O)CC1)[C@]32O	> 100	> 50	–	> 100	25	–	inactive	–
C/C=C1/C[n+]2ccc3c([nH]c4ccccc43)c2C[C@@H]1[C@@H](C(=O)OC)[C@@H]1OC[C@H]2[C@H]3C[C@@H]4N(CC[C@@]45c4ccccc4N1[C@@H]25)C[C@H]3CC	2.9	3	–	51.8	57.8	–	–	Active
CCC1=C(CC(=O)OC)[C@@](OC)(c2nccc3c2[nH]c2ccccc23)OC1=O	56	> 50	–	> 100	59.6	–	inactive	–
